Experimental data as given in ChEMBL document CHEMBL4017524, “A Novel Arylurea Fatty Acid That Targets the Mitochondrion and Depletes Cardiolipin To Promote Killing of Breast Cancer Cells” (J Med Chem, 2017).
Activity calls are given as the source filed them. No cut-off for these calls is given here.

Columns and labels:
MDA-MB-231 [1] = test: Cell cycle arrest in human MDA-MB-231 cells at 10 uM after 24 hrs by propidium iodide staining based flow cytometric analysis
MDA-MB-231 [2] = test: Cytotoxicity against human MDA-MB-231 cells assessed as decrease in ATP production at 10 uM after 24 to 48 hrs by CellTiter-Glo luminescent assay; format: functional, cell-based
MDA-MB-231 [3] = test: Cytotoxicity against human MDA-MB-231 cells assessed as decrease in cell adherence at 40 uM after 48 hrs by crystal violet staining based assay; format: functional
MDA-MB-231 [4] = test: Induction of apoptosis in human MDA-MB-231 cells at 10 uM after 48 hrs by annexin VFITC/7AAD staining based flow cytometry; format: functional, cell-based
Procedure, shortened: (§1)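 Annexin V-FITC/7AAD flow cytometry of cells after 48 h at 10 µM. Quadrants: E4 annexin V only (early apoptotic), E2 dual-stained (late apoptotic), E1 7AAD only, E3 unstained (viable). Compared with DMSO control. Mean±SEM from three experiments.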

MDA-MB-231 [5] = test: Cytotoxicity against human MDA-MB-231 cells assessed as decrease in cell viability at 40 uM after 48 hrs by crystal violet staining based assay; format: functional
MDA-MB-231 [6] = test: Induction of apoptosis in human MDA-MB-231 cells assessed as increase in caspases 3/7 activity at 10 uM after 48 hrs by Caspase-Glo assay; format: functional, cell-based
MDA-MB-231 [7] = test: Induction of apoptosis in human MDA-MB-231 cells assessed as mitochondrial membrane disruption by measuring red to green fluorescence ratio at 10 uM after 24 hrs by JC-1 staining based microscopic method relative to control; format: functional
Procedure, shortened: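 Cells exposed for 24 h at 10 µM, then stained with the cationic dye JC-1. Red (aggregate, intact inner membrane) to green (monomer) fluorescence ratio expressed relative to DMSO control. Mean±SEM of three experiments.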

MDA-MB-231 [8] = test: Cell cycle arrest in human MDA-MB-231 cells assessed as accumulation at sub-G1 phase at 10 uM after 24 hrs by propidium iodide staining based flow cytometric analysis (reference value: 1.4 +/- 0.03%); format: functional
MDA-MB-231 [9] = test: Antitumor activity against human MDA-MB-231 cells xenografted in ip dosed Balb/c nu/nu mouse assessed as decrease in tumor volume administered once daily 6 days per week for 32 to 38 days; format: functional, organism-based
Procedure, shortened: (§2)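 Female nu/nu mice, 7 weeks old, n=5-8 per group. Each received 4x10⁵ cells in 100 µl by subcutaneous injection into the 4th mammary fat pad. Intraperitoneal dosing at graded doses. Body weights and tumour sizes were measured. Isolated tumour sections were stained for TUNEL (apoptosis) and Ki67 (proliferation), with DAPI nuclear stain.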

MDA-MB-231 [10] = test: Antitumor activity against human MDA-MB-231 cells xenografted in Balb/c nu/nu mouse assessed as decrease in Ki67 biomarkers at 2.5 to 40 mg/kg, ip qd administered 6 days per week for 32 to 38 days by […] immunohistochemical analysis; format: functional, organism-based
Procedure, shortened: as §2

MDA-MB-231 [11] = test: Induction of apoptosis in human MDA-MB-231 cells assessed as viable cells at 10 uM after 48 hrs by annexin VFITC/7AAD staining based flow cytometry (reference value: 86.2 +/- 2.3%); format: functional; conditions: MDA-MB-231, 48 h, read-out: Activity
Procedure, shortened: as §1

MDA-MB-231 [12] = test: Induction of apoptosis in human MDA-MB-231 cells assessed as increase in caspases 3/7 activity at 10 uM after 24 hrs by Caspase-Glo assay relative to control; format: functional
Procedure, shortened: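 Executioner caspase-3/7 activity read after 24 h exposure at 10 µM and expressed relative to DMSO-treated control. Basal activity per 7.5 x 10⁴ cells was recorded. Mean±SEM of three separate experiments.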

MDA-MB-231 [13] = test: Cytotoxicity against human MDA-MB-231 cells assessed as decrease in ATP production at 10 uM after 24 hrs in presence of Ca2+ chelator BAPTA-AM by CellTiter-Glo luminescent assay; format: functional, cell-based
Procedure, shortened: (§3)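 ATP formation read in MDA-MB-231 cells co-treated with BAPTA-AM (5 or 25 µM) or with cyclosporin A (10 or 20 µM).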

MDA-MB-231 [14] = test: Induction of apoptosis in human MDA-MB-231 cells assessed as plasma membrane phospholipid phosphatidylcholine level per 1.05 X 10^7 cells at 14 uM after 24 hrs (reference value: 91 +/- 9 ug); format: functional
MDA-MB-231 [15] = test: Cytotoxicity against human MDA-MB-231 cells assessed as ATP production at 10 uM after 24 hrs by CellTiter-Glo luminescent assay relative to control; format: functional
Procedure, shortened: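 MDA-MB-231 cells exposed to 10 µM for 24 h, then ATP formation measured and expressed relative to DMSO-treated control. Basal ATP per 7.5 x 10⁴ cells was recorded at 24 h. Mean±SEM from three separate experiments.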

MDA-MB-231 [16] = test: Induction of apoptosis in human MDA-MB-231 cells assessed as mitochondrial membrane disruption at 10 uM after 6 hrs by JC-1/Hoechst 33342 staining based fluorescence microscopic assay; format: functional, cell-based
Procedure, shortened: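 Treatment with 10 µM or DMSO for 6 h. Cells were washed twice with serum-free medium, then incubated with JC-1 in serum-free medium at 37°C for 20 min. Hoechst 33342 nuclear counterstain, then fluorescence microscopy of green monomers versus red aggregates.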

MCF-10A = test: Cytotoxicity against human MCF10A cells assessed as decrease in ATP production at 10 to 20 uM after 48 hrs by CellTiter-Glo luminescent assay; format: cell-based
MDA-MB-231 [17] = test: Induction of mitochondrial membrane disruption in human MDA-MB-231 cells assessed as mitochondrial cardiolipin level at 14 uM after 24 hrs in presence of oleic acid; format: functional, cell-based
MDA-MB-231 [18] = test: Induction of apoptosis in human MDA-MB-231 cells assessed as late apoptotic cells at 10 uM after 48 hrs by annexin VFITC/7AAD staining based flow cytometry (reference value: 5.9 +/- 0.9%); format: functional
Procedure, shortened: as §1

MDA-MB-231 [19] = test: Cell cycle arrest in human MDA-MB-231 cells assessed as decrease in accumulation of G0G1 phase at 10 uM after 24 hrs by propidium iodide staining based flow cytometric analysis; format: functional
MDA-MB-468 [20] = test: Induction of apoptosis in human MDA-MB-468 cells assessed as increase in caspases 3/7 activity at 10 uM after 48 hrs by Caspase-Glo assay; format: functional, cell-based
MDA-MB-231 [21] = test: Induction of mitochondrial membrane disruption in human MDA-MB-231 cells assessed as mitochondrial cardiolipin level at 14 uM after 24 hrs relative to control; format: functional
MCF7 [22] = test: Induction of apoptosis in human MCF7 cells assessed as increase in caspases 3/7 activity at 10 uM after 48 hrs by Caspase-Glo assay; format: functional, cell-based
MDA-MB-231 [23] = test: Induction of mitochondrial membrane disruption in human MDA-MB-231 cells assessed as mitochondrial phosphatidylglycerol level at 14 uM after 24 hrs relative to control; format: functional
MDA-MB-231 [24] = test: Induction of apoptosis in human MDA-MB-231 cells assessed as early apoptotic cells at 10 uM after 48 hrs by annexin VFITC/7AAD staining based flow cytometry (reference value: 6.6 +/- 1.4%); format: functional
Procedure, shortened: as §1

T47D [25] = test: Cytotoxicity against human T47D cells assessed as decrease in ATP production at 10 uM up to 72 hrs by CellTiter-Glo luminescent assay; format: functional, cell-based
MDA-MB-231 [26] = test: Cytotoxicity against human MDA-MB-231 cells assessed as decrease in ATP production at 10 uM after 24 hrs in presence of mitochondrial permeability transition pore inhibitor cyclosporin A by CellTiter-Glo luminescent assay; format: functional, cell-based
Procedure, shortened: as §3

MDA-MB-231 [27] = test: Induction of mitochondrial membrane disruption in human MDA-MB-231 cells assessed as mitochondrial phosphatidylglycerol level at 14 uM after 24 hrs in presence of oleic acid; format: functional, cell-based
MDA-MB-231 [28] = test: Induction of reactive oxygen species in human MDA-MB-231 cells after 2 to 6 hrs by 2',7'-dichlorofluorescin dye based flow cytometric analysis; format: functional, cell-based
Procedure, shortened: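 Pro-oxidant stress followed by flow cytometry using 2',7'-dichlorofluorescin diacetate after 2-6 h of treatment in MDA-MB-231 cells.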

MDA-MB-468 [29] = test: Cytotoxicity against human MDA-MB-468 cells assessed as decrease in ATP production at 10 uM up to 72 hrs by CellTiter-Glo luminescent assay; format: functional, cell-based
MCF7 [30] = test: Cytotoxicity against human MCF7 cells assessed as decrease in ATP production at 10 uM up to 72 hrs by CellTiter-Glo luminescent assay; format: functional, cell-based
Mus musculus = test: Toxicity in Balb/c nude mouse assessed as change in body weight at 2.5 to 40 mg/kg, ip qd for 5 days; format: organism-based; conditions: in vivo, 120 h
Procedure, shortened: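 Balb/c mice given 2.5-40 mg/kg intraperitoneally for 5 days. Weight gain and other signs of toxicity were monitored.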

MDA-MB-231 [31] = test: Cell cycle arrest in human MDA-MB-231 cells assessed as decrease in accumulation of G2M phase at 10 uM after 24 hrs by propidium iodide staining based flow cytometric analysis; format: functional
MDA-MB-231 [32] = test: Cytotoxicity against human MDA-MB-231 cells assessed as decrease in cell viability at 40 uM after 48 hrs in presence of alpha-tocopherol by crystal violet staining based assay; format: functional
MDA-MB-231 [33] = test: Induction of apoptosis in human MDA-MB-231 cells assessed as necrotic cells at 10 uM after 48 hrs by annexin VFITC/7AAD staining based flow cytometry (reference value: 1.5 +/- 0.2%); format: functional
Procedure, shortened: as §1

MDA-MB-231 [34] = test: Cell cycle arrest in human MDA-MB-231 cells assessed as decrease in accumulation of S phase at 10 uM after 24 hrs by propidium iodide staining based flow cytometric analysis; format: functional
MDA-MB-231 [35] = test: Cytotoxicity against human MDA-MB-231 cells assessed as ATP production at 10 uM after 48 hrs by CellTiter-Glo luminescent assay relative to control; format: functional
T47D [36] = test: Induction of apoptosis in human T47D cells assessed as increase in caspases 3/7 activity at 10 uM after 48 hrs by Caspase-Glo assay; format: functional, cell-based
MDA-MB-231 [37] = test: Antitumor activity against human MDA-MB-231 cells xenografted in Balb/c nu/nu mouse assessed as TUNEL positive cells at 2.5 to 40 mg/kg, ip qd administered 6 days per week for 32 to 38 days; format: functional, organism-based
Procedure, shortened: as §2

O=C(O)CCCCCCCCCCCCCCCNC(=O)Nc1ccc(Cl)c(Cl)c1
Activity (MDA-MB-231 [1]): inactive | Activity (MDA-MB-231 [2]): inactive | Activity (MDA-MB-231 [3]): inactive | Activity (MDA-MB-231 [4]): inactive | Activity (MDA-MB-231 [5]): inactive | Activity (MDA-MB-231 [6]): inactive | Activity (MDA-MB-231 [7]): inactive

COc1ccc(NC(=O)NCCCCCCCCCCCCCCCC(=O)O)cc1
Activity (MDA-MB-231 [2]): inactive | Activity (MDA-MB-231 [7]): inactive

CC(C)(C)c1ccc(NC(=O)NCCCCCCCCCCCCCCCC(=O)O)cc1
Activity (MDA-MB-231 [2]): inactive | Activity (MDA-MB-231 [7]): inactive

Cc1ccc(NC(=O)NCCCCCCCCCCCCCCCC(=O)O)cc1
Activity (MDA-MB-231 [2]): inactive | Activity (MDA-MB-231 [7]): inactive

O=C(O)CCCCCCCCCCCCCCCNC(=O)Nc1ccc(Cl)c(C(F)(F)F)c1
Activity (MDA-MB-231 [8]): 20% | Activity (MDA-MB-231 [9]): Dose-dependent effect | Activity (MDA-MB-231 [3]): Active | Activity (MDA-MB-231 [10]): Active | viability at 10 µM (MDA-MB-231 [11]): 62.4% | Activity (MDA-MB-231 [12]): 203% | Activity (MDA-MB-231 [13]): Active | Activity (MDA-MB-231 [14]): 88 µg | Activity (MDA-MB-231 [15]): 72% | Activity (MDA-MB-231 [16]): Active | Activity (MCF-10A): Non-Toxic | Activity (MDA-MB-231 [17]): inactive | Activity (MDA-MB-231 [5]): Active | Activity (MDA-MB-231 [18]): 20% | Activity (MDA-MB-231 [19]): Active | Activity (MDA-MB-468 [20]): inactive | Activity (MDA-MB-231 [21]): 61% | Activity (MCF7 [22]): inactive | Activity (MDA-MB-231 [23]): 61% | Activity (MDA-MB-231 [7]): 32% | Activity (MDA-MB-231 [24]): 11% | Activity (T47D [25]): Active | Activity (MDA-MB-231 [26]): Active | Activity (MDA-MB-231 [27]): inactive | Activity (MDA-MB-231 [28]): inactive | Activity (MDA-MB-468 [29]): Active | Activity (MCF7 [30]): Active | Activity (Mus musculus): Non-Toxic | Activity (MDA-MB-231 [31]): Active | Activity (MDA-MB-231 [32]): Active | Activity (MDA-MB-231 [33]): 5.9% | Activity (MDA-MB-231 [34]): Active | Activity (MDA-MB-231 [35]): 30% | Activity (T47D [36]): Active | Activity (MDA-MB-231 [37]): Active

Cc1cc(NC(=O)NCCCCCCCCCCCCCCCC(=O)O)ccc1Cl
Activity (MDA-MB-231 [2]): inactive | Activity (MDA-MB-231 [3]): inactive | Activity (MDA-MB-231 [5]): inactive | Activity (MDA-MB-231 [6]): inactive | Activity (MDA-MB-231 [7]): inactive
